Measured values of several laboratories.
Lines come from different studies, so protocols differ.
PDGFRA: Platelet-derived growth factor receptor alpha (PDGFRA, Homo sapiens, UniProt P16234)
XDH: Xanthine dehydrogenase/oxidase (XDH, Bos taurus, UniProt P80457)
MAP4K5: Mitogen-activated protein kinase kinase kinase kinase 5 (MAP4K5, Homo sapiens, UniProt Q9Y4K4)
NT5E: 5'-nucleotidase (NT5E, Homo sapiens, UniProt P21589)

SMILES | target | test | setting | measurement | result
N#Cc1ccc(NC(=O)Nc2ccccc2)cc1 | PDGFRA | cell-free assay, competition with immobilised ligand | 25 µM | remaining binding | 92%
COc1ccc2oc(-c3ccc4nc(N)oc4c3)c/c(=N\c3ccccc3NC(=O)CCN)c2c1 | Platelet-derived growth factor receptor alpha (PDGFRA, Homo sapiens, UniProt P16234, D842V) | enzyme activity, inhibitor | 1 µM | remaining activity | 91%
O=C(NS(=O)(=O)c1ccccc1)c1cc2ccccc2n1Cc1ccc(Br)c2ccccc12 | XDH | enzyme activity, inhibitor, absorbance | 10 µM | inhibition | 20.3%
C#Cc1cnc(Nc2ccnc(CO)c2)nc1Nc1ccccc1S(C)(=O)=NC#N (stereo not drawn) | PDGFRA | cell-free assay | 1 µM | remaining signal | 58%
C1=C/COCc2cc(ccc2OCCN2CCCC2)Nc2nccc(n2)-c2cccc(c2)COC/1 | MAP4K5 | binding | 0.1 µM | remaining binding | 90%
Cc1cc(C)c(C#N)c(SCC(=O)Nc2ccon2)n1 | NT5E | enzyme activity, inhibitor | 10 µM | inhibition | 3%
CCCCC(=O)Nc1ccc(-c2ccc3ncn(CCC)c(=O)c3c2)cn1 | MAP4K5 | binding, competition with immobilised ligand | 0.5 µM | remaining binding | 92%
Cc1cc(C)c(C#N)c(SC=CC(=O)Nc2ccon2)n1 | NT5E | enzyme activity, inhibitor | 10 µM | inhibition | 34%
NC/C(=C\F)COc1cccc(Cn2c(=S)[nH]c(=O)c3[nH]cnc32)c1 | Lactoperoxidase (LPO, Bos taurus, UniProt P80025) | enzyme activity, inhibitor | 20 µM | remaining activity | 14.2%
COCCOCCOCCNC(=O)CSc1nc(-c2ccccc2)cc(C(F)(F)F)c1C#N | NT5E | enzyme activity, inhibitor | 10 µM | inhibition | -20%
CC(=O)ON=C1C=CC(=C(C#N)c2ccccc2)C=C1 | Dual specificity tyrosine-phosphorylation-regulated kinase 1A (Dyrk1a, Rattus norvegicus, UniProt Q63470) | enzyme activity, inhibitor, ADP detection | 20 µM | activity vs control | 101%
COC(=O)c1ccc(NC(=O)c2sc3nc(-c4ccccc4)cc(C(F)(F)F)c3c2N)cc1 | NT5E | enzyme activity, inhibitor, HPLC | 10 µM | inhibition | 94%
Oc1ncnc2[nH]ncc12 | XDH | enzyme activity, inhibitor | 250 µg/mL | inhibition | 99.3%
CC(C)(O)c1coc(S(=O)(=O)NC(=O)c2cc3ccccc3n2Cc2ccc(Br)c3ccccc23)c1 | XDH | enzyme activity, inhibitor, absorbance | 10 µM | inhibition | 1.21%
Cc1cc(C)c(C#N)c(SCC(=O)Nc2cccnc2)n1 | NT5E | enzyme activity, inhibitor | 10 µM | inhibition | 5%
